Active and inactive are the calls of the source. The rule behind the calls is not given here.
Columns and labels:
[1] = Solubility at pH 7.4; format: physicochemical; settings: buffer
HT-29 = test: Antitumor activity against human HT-29 cells xenografted in nude mouse assessed as tumor growth inhibition at 5 mg/kg, iv once weekly; format: functional, organism-based; set-up: dose 5 mg/kg
Summary of the method: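 HT29 cells from ATCC, cultured by standard methods, grown as tumors in nude mice and randomized into groups (n = 10). Agent formulated in 5% dextrose in water and given iv once weekly. Vehicle-dosed controls. Tumor growth was monitored and analyzed as previously described.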

[2] = molecular target: Serine/threonine-protein kinase mTOR (Homo sapiens) (UniProt P42345); test: Inhibition of mTOR
[3] = Inhibition of PI3K
Plasma [4] = test: Stability in human plasma after 5 hrs; format: ADME, cell-free
Plasma [5] = test: Stability in rat plasma after 5 hrs; format: ADME, cell-free
Plasma [6] = test: Stability in mouse plasma after 5 hrs; format: ADME, cell-free
Plasma [7] = test: Stability in mouse plasma in presence of esterase inhibitor sodium fluoride; format: ADME, cell-free
Summary of the method: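 Compound was incubated in nude mouse plasma or whole blood at 37 °C for 2 h, with heparin or sodium fluoride/EDTA as anticoagulant. Time-point samples were quenched with acetonitrile, dried, reconstituted and analysed by LC/MS for parent and hydrolysis products.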

[8] = Stability in mouse plasma assessed as compound remaining after 120 mins relative to basal level; format: ADME, cell-free; settings: read-out: Stability
Summary of the method: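 Compound was incubated in heparinized plasma at 37 °C for 2 h. Samples taken at various time points were quenched with acetonitrile, dried under nitrogen and reconstituted in methanol/water 20:80. Intact compound was quantified by LC/MS.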

U-87MG ATCC = test: Antitumor activity against human U87MG cells xenografted in nude mouse assessed as tumor growth inhibition at 3 mg/kg, iv once weekly; format: functional, organism-based; set-up: dose 3 mg/kg
Summary of the method: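 U87MG glioma xenografts in nude mice were staged and randomized (n = 10). Dosing was iv once weekly in D5W (days 0, 6 or days 0, 6, 13), with vehicle controls. Tumor volume was measured twice weekly.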

Compound: C=CCN(/C=C1\C(=O)O[C@H](COC)[C@@]2(C)C1=C(O)C(=O)C1=C2[C@H](OC(C)=O)C[C@]2(C)[C@@H](O)CC[C@@H]12)CC=C
- solubility [1]: > 100 µg/mL

Compound: COC[C@H]1OC(=O)/C(=C\N(C)CCCN(C)C)C2=C(O)C(=O)C3=C([C@H](OC(C)=O)C[C@]4(C)[C@@H](O)CC[C@@H]34)[C@]21C
- Activity (HT-29): inactive
- solubility [1]: > 10000 µg/mL

Compound: C=CCN(/C=C1\C(=O)O[C@H](COC)[C@@]2(C)C1=C(O)C(=O)C1=C2[C@H](OC(C)=O)C[C@]2(C)[C@@H](OC(=O)CCCCCCC(=O)O[C@@H]3CC[C@@H](C[C@@H](C)[C@@H]4CC(=O)[C@H](C)/C=C(\C)[C@@H](O)[C@@H](OC)C(=O)[C@H](C)C[C@H](C)/C=C/C=C/C=C(\C)[C@@H](OC)C[C@@H]5CC[C@@H](C)[C@@](O)(O5)C(=O)C(=O)N5CCCC[C@H]5C(=O)O4)C[C@H]3OC)CC[C@@H]12)CC=C
- inhibition [2]: inactive
- inhibition [3]: inactive
- Stability (Plasma [4]): Stable
- Stability (Plasma [5]): Stable
- Stability (Plasma [6]): Stable

Compound: COC[C@H]1OC(=O)/C(=C\N(C)CCCN(C)C)C2=C(O)C(=O)C3=C([C@H](OC(C)=O)C[C@]4(C)[C@@H](OC(=O)CCCCC(=O)O[C@@H]5CC[C@@H](C[C@@H](C)[C@@H]6CC(=O)[C@H](C)/C=C(\C)[C@@H](O)[C@@H](OC)C(=O)[C@H](C)C[C@H](C)/C=C/C=C/C=C(\C)[C@@H](OC)C[C@@H]7CC[C@@H](C)[C@@](O)(O7)C(=O)C(=O)N7CCCC[C@H]7C(=O)O6)C[C@H]5OC)CC[C@@H]34)[C@]21C
- inhibition [2]: inactive
- Stability (Plasma [7]): Stable
- inhibition [3]: inactive
- remaining at 2 h [8]: 4%
- Activity (U-87MG ATCC): Active
